Key:
[1] = Biodistribution in rhesus monkey entorhinal cortex at 150.3 MBq, iv after 23 mins; assay type: ADME, organism-based, Macaca mulatta; settings: in vivo
Outline: (§1)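 Single male rhesus monkey anesthetized with ketamine 10 mg/kg im, head fixed. Attenuation correction by 20 min 68Ge-68Ga transmission scan. [11C]-tracer in saline (pH 7.4) given iv, specific radioactivity 2.9 TBq/μmol at injection. Dynamic 3D PET emission scan over 90 min in frames of 0.5 to 5 min. MRI T1 images used to define VOIs. Uptake expressed as […].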

[2] = Biodistribution in rhesus monkey occipital lobe at 150.3 MBq, iv after 52.5 mins; assay type: ADME, organism-based, Macaca mulatta; settings: in vivo, 0.875 h
[3] = Biodistribution in rhesus monkey cingulate cortex at 150.3 MBq, iv after 15 mins; assay type: ADME, organism-based, Macaca mulatta; settings: in vivo, 0.25 h
Outline: (§2)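 Male rhesus monkey under ketamine (10 mg/kg im) with head fixation. After a 20 min 68Ge-68Ga transmission scan, the [11C]-labelled tracer in saline (pH 7.4) was injected iv, at 2.9 TBq/μmol specific radioactivity at injection. A dynamic 3D PET scan followed over 90 min (6×0.5, 7×1, 20×2, 8×5 min frames). Regions were defined on T1-weighted 1.5 T MRI, and uptake is given as %ID/mL.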

[4] = Biodistribution in rhesus monkey cingulate cortex at 150.3 MBq, iv after 37 mins; assay type: ADME, organism-based, Macaca mulatta; settings: in vivo; outline: as §2
[5] = Biodistribution in rhesus monkey cerebellum at 150.3 MBq, iv after 21 mins; assay type: ADME, organism-based, Macaca mulatta; settings: in vivo, 0.35 h; outline: as §2
[6] = Biodistribution in rhesus monkey cerebellum at 150.3 MBq, iv after 4.5 mins; assay type: ADME, organism-based, Macaca mulatta; settings: in vivo, 0.075 h; outline: as §2
Hippocampus [7] = experiment: Biodistribution in rhesus monkey hippocampus at 150.3 MBq, iv after 2.25 mins; assay type: ADME, organism-based, Macaca mulatta; settings: in vivo, 135 s; outline: as §1
Striatum [8] = experiment: Biodistribution in rhesus monkey striatum at 150.3 MBq, iv after 15 mins; assay type: ADME, organism-based, Macaca mulatta; settings: in vivo, 0.25 h
Hippocampus [9] = experiment: Biodistribution in rhesus monkey hippocampus at 150.3 MBq, iv after 7.5 mins; assay type: ADME, organism-based, Macaca mulatta; settings: in vivo, 0.125 h
Outline: (§3)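 Male rhesus monkey under ketamine 10 mg/kg im, head fixed; 20 min 68Ge-68Ga transmission scan, then 90 min dynamic 3D PET (6×0.5, 7×1, 20×2, 8×5 min frames) after iv [11C]-labelled tracer in saline, specific radioactivity about 2.9 TBq/μmol at injection. Regions defined on T1-weighted MRI; uptake expressed as % injected dose per mL.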

Striatum [10] = experiment: Biodistribution in rhesus monkey striatum at 150.3 MBq, iv after 77.5 mins; assay type: ADME, organism-based, Macaca mulatta; settings: in vivo
[11] = Biodistribution in rhesus monkey cerebellum at 150.3 MBq, iv after 29 mins; assay type: ADME, organism-based, Macaca mulatta; settings: in vivo; outline: as §2
[12] = Biodistribution in rhesus monkey entorhinal cortex at 150.3 MBq, iv after 1.75 mins; assay type: ADME, organism-based, Macaca mulatta; settings: in vivo, 105 s; outline: as §1
Striatum [13] = experiment: Biodistribution in rhesus monkey striatum at 150.3 MBq, iv after 17 mins; settings: in vivo
[14] = Biodistribution in rhesus monkey cerebellum at 150.3 MBq, iv after 39 mins; assay type: ADME, organism-based, Macaca mulatta; settings: in vivo, 0.65 h; outline: as §2
Hippocampus [15] = experiment: Biodistribution in rhesus monkey hippocampus at 150.3 MBq, iv after 33 mins; assay type: ADME, organism-based, Macaca mulatta; settings: in vivo, 0.55 h; outline: as §3
[16] = Biodistribution in rhesus monkey retina at 150.3 MBq, iv after 37 mins; assay type: ADME, organism-based, Macaca mulatta; settings: in vivo
[17] = Biodistribution in rhesus monkey retina at 150.3 MBq, iv after 13 mins; assay type: ADME, organism-based, Macaca mulatta; settings: in vivo
[18] = Biodistribution in rhesus monkey cerebellum at 150.3 MBq, iv after 3.5 mins; assay type: ADME, organism-based, Macaca mulatta; settings: in vivo; outline: as §2
[19] = Biodistribution in rhesus monkey retina at 150.3 MBq, iv after 33 mins; assay type: ADME, organism-based, Macaca mulatta; settings: in vivo, 0.55 h
[20] = Biodistribution in rhesus monkey entorhinal cortex at 150.3 MBq, iv after 33 mins; assay type: ADME, organism-based, Macaca mulatta; settings: in vivo, 0.55 h; outline: as §1
[21] = Biodistribution in rhesus monkey retina at 150.3 MBq, iv after 2.25 mins; assay type: ADME, organism-based, Macaca mulatta; settings: in vivo, 135 s
Striatum [22] = experiment: Biodistribution in rhesus monkey striatum at 150.3 MBq, iv after 8.5 mins; assay type: ADME, organism-based, Macaca mulatta; settings: in vivo
Striatum [23] = experiment: Biodistribution in rhesus monkey striatum at 150.3 MBq, iv after 25 mins; assay type: ADME, organism-based, Macaca mulatta; settings: in vivo
Striatum [24] = experiment: Biodistribution in rhesus monkey striatum at 150.3 MBq, iv after 2.75 mins; assay type: ADME, organism-based, Macaca mulatta; settings: in vivo, 165 s
Hippocampus [25] = experiment: Biodistribution in rhesus monkey hippocampus at 150.3 MBq, iv after 87.5 mins; assay type: ADME, organism-based, Macaca mulatta; settings: in vivo; outline: as §3
Hippocampus [26] = experiment: Biodistribution in rhesus monkey hippocampus at 150.3 MBq, iv after 35 mins; assay type: ADME, organism-based, Macaca mulatta; settings: in vivo; outline: as §3
[27] = Biodistribution in rhesus monkey cingulate cortex at 150.3 MBq, iv after 13 mins; assay type: ADME, organism-based, Macaca mulatta; settings: in vivo; outline: as §2
[28] = Biodistribution in rhesus monkey cingulate cortex at 150.3 MBq, iv after 8.5 mins; assay type: ADME, organism-based, Macaca mulatta; settings: in vivo; outline: as §1
[29] = Biodistribution in rhesus monkey cingulate cortex at 150.3 MBq, iv after 21 mins; assay type: ADME, organism-based, Macaca mulatta; settings: in vivo, 0.35 h; outline: as §2
[30] = Biodistribution in rhesus monkey entorhinal cortex at 150.3 MBq, iv after 62.5 mins; assay type: ADME, organism-based, Macaca mulatta; settings: in vivo; outline: as §1
Striatum [31] = experiment: Biodistribution in rhesus monkey striatum at 150.3 MBq, iv after 87.5 mins; assay type: ADME, organism-based, Macaca mulatta; settings: in vivo
Striatum [32] = experiment: Biodistribution in rhesus monkey striatum at 150.3 MBq, iv after 1.75 mins; assay type: ADME, organism-based, Macaca mulatta; settings: in vivo, 105 s
[33] = Biodistribution in rhesus monkey cerebellum at 150.3 MBq, iv after 77.5 mins; assay type: ADME, organism-based, Macaca mulatta; settings: in vivo; outline: as §2
[34] = Biodistribution in rhesus monkey occipital lobe at 150.3 MBq, iv after 3.5 mins; assay type: ADME, organism-based, Macaca mulatta; settings: in vivo; outline: as §3
[35] = Biodistribution in rhesus monkey cingulate cortex at 150.3 MBq, iv after 72.5 mins; assay type: ADME, organism-based, Macaca mulatta; settings: in vivo; outline: as §1
[36] = Biodistribution in rhesus monkey retina at 150.3 MBq, iv after 52.5 mins; assay type: ADME, organism-based, Macaca mulatta; settings: in vivo, 0.875 h
Striatum [37] = experiment: Biodistribution in rhesus monkey striatum at 150.3 MBq, iv after 67.5 mins; assay type: ADME, organism-based, Macaca mulatta; settings: in vivo, 1.125 h
[38] = Biodistribution in rhesus monkey cerebellum at 150.3 MBq, iv after 15 mins; assay type: ADME, organism-based, Macaca mulatta; settings: in vivo, 0.25 h; outline: as §2
Hippocampus [39] = experiment: Biodistribution in rhesus monkey hippocampus at 150.3 MBq, iv after 25 mins; assay type: ADME, organism-based, Macaca mulatta; settings: in vivo; outline: as §1
Striatum [40] = experiment: Biodistribution in rhesus monkey striatum at 150.3 MBq, iv after 49 mins; assay type: ADME, organism-based, Macaca mulatta; settings: in vivo
[41] = Biodistribution in rhesus monkey cerebellum at 150.3 MBq, iv after 5.5 mins; assay type: ADME, organism-based, Macaca mulatta; settings: in vivo; outline: as §2
[42] = Biodistribution in rhesus monkey cerebellum at 150.3 MBq, iv after 72.5 mins; assay type: ADME, organism-based, Macaca mulatta; settings: in vivo; outline: as §2
[43] = Biodistribution in rhesus monkey cingulate cortex at 150.3 MBq, iv after 49 mins; assay type: ADME, organism-based, Macaca mulatta; settings: in vivo; outline: as §1
Hippocampus [44] = experiment: Biodistribution in rhesus monkey hippocampus […], iv after 17 mins; assay type: ADME, organism-based, Macaca mulatta; settings: in vivo, in the assay text read “150.3 MBq” for “170.3 MBq”; outline: as §3
[45] = Biodistribution in rhesus monkey cingulate cortex at 150.3 MBq, iv after 3.5 mins; assay type: ADME, organism-based, Macaca mulatta; settings: in vivo; outline: as §2
[46] = Biodistribution in rhesus monkey retina at 150.3 MBq, iv after 82.5 mins; assay type: ADME, organism-based, Macaca mulatta; settings: in vivo, 1.375 h
Striatum [47] = experiment: Biodistribution in rhesus monkey striatum at 150.3 MBq, iv after 19 mins; assay type: ADME, organism-based, Macaca mulatta; settings: in vivo

SMILES: [11CH3]Oc1cccc(C(=O)NCCN2CCN(c3ncccc3C#N)CC2)c1
- Drug uptake [1]: 16.74 kBq/ml
- Drug uptake [2]: 9.487 kBq/ml
- Drug uptake [3]: 20.1 kBq/ml
- Drug uptake [4]: 11.95 kBq/ml
- Drug uptake [5]: 16.76 kBq/ml
- Drug uptake [6]: 34.76 kBq/ml
- Drug uptake (Hippocampus [7]): 50.51 kBq/ml
- Drug uptake (Striatum [8]): 21.63 kBq/ml
- Drug uptake (Hippocampus [9]): 34.09 kBq/ml
- Drug uptake (Striatum [10]): 8.262 kBq/ml
- Drug uptake [11]: 14.54 kBq/ml
- Drug uptake [12]: 39.28 kBq/ml
- Drug uptake (Striatum [13]): 20.6138 kBq/ml
- Drug uptake [14]: 10.98 kBq/ml
- Drug uptake (Hippocampus [15]): 13.18 kBq/ml
- Drug uptake [16]: 57.39 kBq/ml
- Drug uptake [17]: 50.22 kBq/ml
- Drug uptake [18]: 38.562 kBq/ml
- Drug uptake [19]: 57.47 kBq/ml
- Drug uptake [20]: 16.29 kBq/ml
- Drug uptake [21]: 36.9 kBq/ml
- Drug uptake (Striatum [22]): 31.7 kBq/ml
- Drug uptake (Striatum [23]): 17.99 kBq/ml
- Drug uptake (Striatum [24]): 50.12 kBq/ml
- Drug uptake (Hippocampus [25]): 8.159 kBq/ml
- Drug uptake (Hippocampus [26]): 12.16 kBq/ml
- Drug uptake [27]: 22.54 kBq/ml
- Drug uptake [28]: 30.4104 kBq/ml
- Drug uptake [29]: 17.1 kBq/ml
- Drug uptake [30]: 10.43 kBq/ml
- Drug uptake (Striatum [31]): 8.125 kBq/ml
- Drug uptake (Striatum [32]): 56.85 kBq/ml
- Drug uptake [33]: 8.009 kBq/ml
- Drug uptake [34]: 37.15 kBq/ml
- Drug uptake [35]: 9.513 kBq/ml
- Drug uptake [36]: 55.05 kBq/ml
- Drug uptake (Striatum [37]): 9.576 kBq/ml
- Drug uptake [38]: 19.28 kBq/ml
- Drug uptake (Hippocampus [39]): 16.72 kBq/ml
- Drug uptake (Striatum [40]): 10.09 kBq/ml
- Drug uptake [41]: 33.43 kBq/ml
- Drug uptake [42]: 8.18 kBq/ml
- Drug uptake [43]: 10.6 kBq/ml
- Drug uptake (Hippocampus [44]): 19.15 kBq/ml
- Drug uptake [45]: 42.88 kBq/ml
- Drug uptake [46]: 52.3 kBq/ml
- Drug uptake (Striatum [47]): 20.01 kBq/ml
